Measured values published in ChEMBL document CHEMBL4340525, “Tumor-Targeted Delivery of 6-Diazo-5-oxo-l-norleucine (DON) Using Substituted Acetylated Lysine Prodrugs” (J Med Chem, 2019).

Experiments:
[1] = Stability in human liver S9 fraction assessed as parent compound remaining at 1 uM measured after 1 hr by LC-MS/MS analysis; format: ADME, subcellular; details: read-out: Stability
Method in brief: (§1)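 Human liver microsomes (0.2 mg/mL protein) or S9 fraction (0.5 mg/mL) were incubated with prodrug at 1 µM final, 37 °C, 1 h with shaking. Reactions were quenched in triplicate with three volumes acetonitrile containing losartan. Parent remaining was taken from analyte/internal-standard peak-area ratio by UHPLC-MS/MS.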

[2] = Tmax in CES1-deficient C57BL/6 mouse tumor implanted with mouse EL4 cells at 3.2 mg/kg, sc administered as single dose by LC-MS/MS analysis; format: ADME, organism-based, Neoplasm
Method in brief: (§2)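 Male and female C57BL/6 CES1-/- mice, 6–8 weeks old, carried flank EL4 tumours from SC injection of 1 × 10^6 cells in PBS. Dosing began at about 400 mm3 mean tumour volume. Each mouse got one SC dose of 3.2 mg/kg (1 mg/kg DON equivalent) in ethanol/Tween 80/saline 5:10:85. Plasma, jejunum and tumour were taken at set times, n = 3 per time point. Prodrug and dabsyl-derivatised DON were measured by LC-MS/MS. Noncompartmental analysis: Cmax and Tmax observed, AUClast by log-linear trapezoidal rule.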

[3] = Drug level in human P493B cells suspended in human plasma assessed as tumor cell to plasma ratio by measuring 6-diazo-5-oxo-L-norleucine formation at 20 uM measured after 1 hr by LC-MS/MS analysis; format: ADME, cell-based
Method in brief: (§3)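 Cells were grown in RPMI 1640 with 10% FBS, washed in DPBS and resuspended in human plasma at 10 million cells/mL. After 5 min preincubation at 37 °C, compound was added at 20 µM final for 1 h. The mix was centrifuged at 10 000g and the washed pellet and plasma were quantified separately. DON was read by LC-MS/MS after dabsyl chloride derivatisation, intact prodrug directly. Standard curves were made in naive cells or plasma.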

[4] = Cmax in CES1-deficient C57BL/6 mouse tumor implanted with mouse EL4 cells at 3.2 mg/kg, sc administered as single dose by LC-MS/MS analysis; format: ADME, organism-based, Neoplasm; design: dose 3.2 mg/kg, route subcutaneous; details: in vivo; method in brief: as §2
[5] = Prodrug conversion in human P493B cells suspended in human plasma assessed as deacetylation by measuring (6a) (S)-2-{(S)-2-[(Adamantane-1-carbonyl)-amino]-6-amino-hexanoylamino}-6-diazo-5-oxo-hexanoic acid isopropyl ester formation measured after 1 hr by HRMS analysis; format: ADME, cell-based
Method in brief: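 Metabolite identification: compound was incubated 1 h with 10 million P493B cells suspended in 1 mL human plasma. Cell pellets were collected and metabolites identified by HRMS.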

[6] = Drug level in mouse EL4 cells implanted in CES1-deficient C57BL/6 mouse assessed as tumor cell to plasma ratio at 3.2 mg/kg, sc administered as single dose measured after 1 hr by LC-MS/MS analysis; format: ADME, organism-based
[7] = Prodrug conversion in human plasma suspended with human DU4475 cells assessed as 6-diazo-5-oxo-L-norleucine formation at 20 uM measured after 1 hr by LC-MS/MS analysis; format: ADME, cell-free; method in brief: as §3
[8] = Drug level in human P493B cells suspended in human plasma assessed as tumor cell to plasma ratio by measuring 6-diazo-5-oxo-L-norleucine formation at 20 uM measured after 1 hr by LC-MS/MS analysis relative to 6-diazo-5-oxo-L-norleucine alone; format: ADME, cell-based; method in brief: as §3
[9] = Stability in human plasma suspended with human P493B cells at 20 uM measured after 1 hr by LC-MS/MS analysis; format: ADME, cell-free; method in brief: as §3
[10] = AUC (0 to t) in CES1-deficient C57BL/6 mouse plasma implanted with mouse EL4 cells assessed as 6-diazo-5-oxo-L-norleucine level at 3.2 mg/kg, sc administered as single dose by LC-MS/MS analysis; format: ADME, organism-based; details: in vivo; method in brief: as §2
[11] = Stability in swine jejunum assessed as parent compound remaining at 20 uM measured after 1 hr by LC-MS/MS analysis; format: ADME, tissue-based, Sus scrofa; details: pig
Method in brief: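 Washed swine jejunum was diluted 10-fold in 0.1 M potassium phosphate buffer and probe-sonicated. Prodrug was spiked at 20 µM final and incubated 1 h at 37 °C with orbital shaking. Triplicate quench in acetonitrile with losartan internal standard. Percent parent remaining by LC-MS/MS peak-area ratio.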

[12] = Stability in human liver microsomes assessed as parent compound remaining at 1 uM measured after 1 hr by LC-MS/MS analysis; format: ADME, Microsome; details: read-out: Stability; method in brief: as §1
[13] = AUC (0 to t) in CES1-deficient C57BL/6 mouse tumor implanted with mouse EL4 cells assessed as 6-diazo-5-oxo-L-norleucine level at 3.2 mg/kg, sc administered as single dose by LC-MS/MS analysis; format: ADME, organism-based, Neoplasm; details: in vivo; method in brief: as §2
[14] = AUC (0 to t) in CES1-deficient C57BL/6 mouse jejunum implanted with mouse EL4 cells assessed as 6-diazo-5-oxo-L-norleucine level at 3.2 mg/kg, sc administered as single dose by LC-MS/MS analysis; format: ADME, organism-based; details: in vivo; method in brief: as §2
[15] = target: Procathepsin L (Homo sapiens, UniProt P07711); test: Stability of the compound assessed as recombinant human cathepsin L-mediated compound hydrolysis by measuring parent compound remaining at 1 uM measured after 3 hrs by UHPLC-MS analysis; format: ADME
Sequence of Procathepsin L (P07711 whole entry): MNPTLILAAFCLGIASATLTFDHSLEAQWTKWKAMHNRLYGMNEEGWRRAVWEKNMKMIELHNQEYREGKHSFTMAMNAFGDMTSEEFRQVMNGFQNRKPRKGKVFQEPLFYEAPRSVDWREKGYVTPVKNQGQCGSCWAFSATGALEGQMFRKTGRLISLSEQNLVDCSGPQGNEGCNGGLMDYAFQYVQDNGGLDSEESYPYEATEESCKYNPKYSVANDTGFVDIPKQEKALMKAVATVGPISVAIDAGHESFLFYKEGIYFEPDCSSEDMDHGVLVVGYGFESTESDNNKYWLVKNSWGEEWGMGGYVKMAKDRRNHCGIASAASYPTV
Method in brief: (§4)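 Compound at 1 µM was incubated at 37 °C with shaking in 50 mM MES pH 6 with 5 mM DTT. Recombinant human enzyme final levels: HDAC2 10 µg/mL, cathepsin B 1 µg/mL, cathepsin L 0.1 µg/mL, alone or cathepsins B+L combined. Aliquots were quenched in methanol with losartan at 0.25, 0.5, 1 and 3 h. Parent remaining by Q-TOF LC-MS.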

[16] = Tmax in CES1-deficient C57BL/6 mouse jejunum implanted with mouse EL4 cells at 3.2 mg/kg, sc administered as single dose by LC-MS/MS analysis; format: ADME, organism-based; details: in vivo, BLD = below limit of detection; method in brief: as §2
[17] = Stability in mouse plasma assessed as parent compound remaining at 20 uM measured after 1 hr by LC-MS/MS analysis
[18] = Stability in human plasma suspended with human P493B cells at 20 uM by LC-MS/MS analysis; format: ADME; details: TDE = time-dependent effect; method in brief: as §3
[19] = target: Histone deacetylase 2 (Homo sapiens, UniProt Q92769); test: Stability of the compound assessed as recombinant human HDAC2-mediated compound hydrolysis by measuring parent compound remaining at 1 uM measured after 3 hrs by UHPLC-MS analysis; format: ADME; method in brief: as §4
Sequence of Histone deacetylase 2 (Q92769 whole entry): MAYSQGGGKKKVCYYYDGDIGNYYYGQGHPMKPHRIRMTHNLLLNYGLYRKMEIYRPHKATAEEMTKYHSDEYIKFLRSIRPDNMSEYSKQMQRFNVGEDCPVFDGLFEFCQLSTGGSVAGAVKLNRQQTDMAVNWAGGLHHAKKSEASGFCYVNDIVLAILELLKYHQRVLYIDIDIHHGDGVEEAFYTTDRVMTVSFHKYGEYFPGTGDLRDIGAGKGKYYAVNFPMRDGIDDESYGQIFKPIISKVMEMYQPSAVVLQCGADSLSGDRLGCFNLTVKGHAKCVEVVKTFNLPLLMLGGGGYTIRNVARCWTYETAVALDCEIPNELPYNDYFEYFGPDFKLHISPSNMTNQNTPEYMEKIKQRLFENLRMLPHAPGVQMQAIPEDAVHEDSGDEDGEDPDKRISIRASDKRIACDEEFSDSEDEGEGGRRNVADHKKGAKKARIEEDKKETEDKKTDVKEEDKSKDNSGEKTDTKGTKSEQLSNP

[20] = Prodrug conversion in human DU4475 cells suspended in human plasma assessed as 6-diazo-5-oxo-L-norleucine formation at 20 uM measured after 1 hr by LC-MS/MS analysis; format: ADME, cell-based; details: du-4475, 1 h; method in brief: as §3
[21] = target: Cathepsin B (Homo sapiens, UniProt P07858); test: Stability of the compound assessed as recombinant human cathepsin B-mediated compound hydrolysis by measuring parent compound remaining at 1 uM measured after 3 hrs by UHPLC-MS analysis; format: ADME; method in brief: as §4
[22] = Ratio of 6-diazo-5-oxo-L-norleucine EC50 to test compound EC50 for human P493B cells; format: functional

Question: What does the source list for `CC(=O)NCCCC[C@H](NC(=O)C12CC3CC(CC(C3)C1)C2)C(=O)N[C@@H](CCC(=O)C=[N+]=[N-])C(=O)OC(C)C`?
Answer: remaining at 1 h, 1 µM [1]: 100%; Tmax [2]: 30 min; Ratio [3]: 22; Cmax [4]: 0.05 nmol/g; Drug metabolism [5]: Metabolite_Detected; Kp at 1 h [6]: 16; Drug metabolism [7]: 0.25 to 0.5 µM; fold change (FC) [8]: 55; Stability [9]: Stable; AUCt [10]: 1.06 µM·h; Stability [11]: > 50%; remaining at 1 h, 1 µM [12]: 100%; AUCt [13]: 5.07 nmol·h/g; AUCt [14]: 0.45 nmol·h/g; Stability [15]: 36%; Tmax [16]: Bld; Stability [17]: 0%; Stability [18]: Tde; Stability [19]: > 95%; Drug metabolism [20]: 11.8 µM; Stability [21]: 64%; Ratio EC50 [22]: 2
